# Screening data deposited in PubChem BioAssay by several laboratories.
# Compounds with a hit are over-represented: about 5.8% of the library has one in this group of screens.
# RBBP9 inh = human RBBP9 inhibitors, primary screen, biochemical, fluorescence polarization, FP-Rh probe, HTS | Serine hydrolase RBBP9 (Homo sapiens), O75884 | recombinant RBBP9 | inhibition, % at 7.94 µM | 220,000 tested, 0.2% active;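 active = inhibition above the campaign mean of all tested compounds plus 3 SD, cut at about 14% in these data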;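 note: plate controls were DMSO wells with RBBP9 for no effect and wells lacking RBBP9 protein for full effect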
# Target sequence (O75884 whole entry, looked up): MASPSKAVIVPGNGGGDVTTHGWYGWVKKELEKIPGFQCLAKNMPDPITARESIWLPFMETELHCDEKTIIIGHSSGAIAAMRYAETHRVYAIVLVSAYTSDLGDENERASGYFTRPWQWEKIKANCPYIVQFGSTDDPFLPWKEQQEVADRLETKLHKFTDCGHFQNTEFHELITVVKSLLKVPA
#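 Measured by – fluorescence polarization · Test system – RBBP9 protein · Input – 2.5 µM RBBP9 dispensing solution, before mixing · Measure – percent inhibition from mP, scaled between DMSO and no-protein wells · Benchmarks – DMSO-treated enzyme wells and wells lacking RBBP9 · Times – preincubation 30 min plus labeling 45 min at 25 °C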
# KCC2 mod = KCC2 cotransporter modulators, thallium flux, primary screen, cell-based, HEK293 KCC2, FluoZin-2 fluorescence, MLSMR; KCC2 cells, thallium flux FluoZin-2 fluorescence; B-score of Tl+ flux slope (higher = more flux/activation; lower = inhibition) at 10 µM; 190,000 tested, 2.2% active; AID 1456, 2008;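 active = thallium flux slope and its plate-corrected score both differing from the plate sample mean at a set confidence after two filtering rounds, in either direction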;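 note: slope of fluorescence scaled to starting intensity during 10 to 20 s after thallium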
# 14-3-3 Bad inh = inhibitors of 14-3-3 zeta/Bad binding, primary screen, biochemical, TR-FRET, bovine 14-3-3 zeta; 14-3-3 protein zeta/delta (Bos taurus), P63103; TR-FRET 14-3-3zeta/Dy647-pBad peptide displacement, 1 h; inhibition, % at 21.7 µM; 220,000 tested, 0.71% active;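 active = inhibition above about 70%, limit read from the data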;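 note: 0% = full 14-3-3 plus peptide FRET controls and 100% = background without 14-3-3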
# ROMK mod = ROMK potassium channel modulators, primary screen, cell-based, thallium flux, MLSMR library. AID 1918, 2009. B-score at 10 µM. ATP-sensitive inward rectifier potassium channel 1 (Homo sapiens), P48048. 130,000 tested, 2% active. Tet-inducible ROMK, thallium flux fluorescence; actives lie on both sides;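 active = signal ratio slope over the read window, or its plate-corrected B-score, at least 3 SD from the plate mean, either direction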;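 note: B-score of the F/F0 ratio slope over 7 to 12 s after thallium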
# Target sequence (P48048 whole entry, looked up): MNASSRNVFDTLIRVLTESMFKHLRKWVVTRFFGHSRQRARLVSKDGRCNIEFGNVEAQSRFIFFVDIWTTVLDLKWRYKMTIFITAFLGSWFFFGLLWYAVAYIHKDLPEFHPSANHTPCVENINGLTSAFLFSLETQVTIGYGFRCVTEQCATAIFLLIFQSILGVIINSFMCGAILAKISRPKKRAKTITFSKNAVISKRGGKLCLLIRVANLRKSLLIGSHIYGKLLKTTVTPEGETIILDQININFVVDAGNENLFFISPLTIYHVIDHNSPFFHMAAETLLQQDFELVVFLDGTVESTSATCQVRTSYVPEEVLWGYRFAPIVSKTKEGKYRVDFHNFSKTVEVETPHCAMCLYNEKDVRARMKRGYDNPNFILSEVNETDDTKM
# WT yeast gro inh = growth inhibition of WT strain, primary screen, mitochondrial fusion inhibitor project, WT and mutant strains, chemical genetic; mitochondrial fusion phenotypic screen; AID 1362, 2008; 190,000 tested, 2.1% active; inhibition, % at 10 µM; in the data active = inhibition above about 58%; tested in S. cerevisiae
# NCF1 inh = p47phox/p22phox peptide binding inhibitors, primary screen, biochemical, uHTS, NADPH oxidase regulatory subunit | Neutrophil cytosol factor 1 (Homo sapiens), P14598 | fluorescence polarization, 2 h | inhibition, % at 24.7 µM | 220,000 tested, 0.53% active | AID 1274, 2008;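 active = inhibition above about 30%, limit read from the data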;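 note: 0% = p47phox with labelled peptide and 100% = labelled peptide alone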
# * hit, by the source's call; . = no result shown; [ ] = another dose, or the depositor's remark.
SMILES,RBBP9 inh,KCC2 mod,14-3-3 Bad inh,ROMK mod,WT yeast gro inh,NCF1 inh
CCOc1ccc(Cn2c3ccc(OC)cc3c3nc4ccccc4nc32)cc1,-5.7,0.905,61.0,0.254,-32.9,43.5*
CCOC(=O)c1ccc(NC(=O)COC(=O)c2cccc(Oc3ccccc3)c2)cc1,-9.8,-0.992,-5.9,-0.303,17.7,-14.7
Cc1cc(=O)c2cc3nc(-c4cccnc4)oc3c(Br)c2o1,0.2,0.971,28.1,.,.,-10.5
COc1ccc2cc(C3OCCO3)c(Cl)nc2c1,-7.8,-0.406,12.2,-0.491,5.5,1.2
Nc1cc(-c2nn[nH]n2)ccc1F,1.1,.,71.8*,.,21.1,5.3
O=c1[nH]c(C2CCCN(S(=O)(=O)c3ccccc3)C2)nc2c1nnn2Cc1ccccc1 (centres undefined),-7.0,-3.59,-9.8,-3.06,6.8,-8.5
O=C(NCc1ccccn1)C(=O)Nc1nc(-c2ccccc2)cs1,-7.2,3.48,-4.0,.,.,-10.9
CCc1cc2c(=O)c(-c3ccc4c(c3)OCCO4)c(C)oc2cc1OS(C)(=O)=O,-5.3,-0.959,0.4,.,7.6,-36.8
COC(=O)c1ccc(NC(=O)c2cc(-c3ccccn3)nc3ccccc23)cc1,-12.6,1.03,-6.3,0.535,8.3,-8.7
CS(=O)(=O)N1CCc2cc(C(=O)N3CCCCC3)ccc21,-3.7,0.315,7.6,-0.0312,-10.5,-8.8
COc1ccc(CN2CCN(C(=O)c3cccs3)CC2)cc1Br,-5.7,0.0968,78.4*,.,10.4,10.4
O=C(Nc1cccc(C(F)(F)F)c1)c1cccnc1N1CCN(CCO)CC1,-0.7,0.328,-7.5,-0.513,-10.8,-4.1
CCCC(=O)Nc1nc(-c2ccccc2)ns1,5.3,-0.338,4.7,0.0699,9.3,-11.3
CC(=O)c1c(C)[nH]c(C(=O)Nc2nc(-c3ccc(Cl)cc3)cs2)c1C,-11.2,-2.56,-9.9,0.786,86.2*,-10.6
CCOc1ccccc1N(C(=O)Nc1cccc(Cl)c1)C1=NC(C)CS1 (centres undefined),-8.3,0.448,-2.2,-0.0271,18.8,35.2*
Cc1cc(C)c2nc(SC(C)C(=O)NCC(=O)Nc3ccc(F)c(F)c3F)cc(C)c2c1 (centres undefined),-8.3,12.5*,-8.3,.,8.9,-18.1
Cc1cc(N/N=C/c2ccccc2)nc(NCc2ccccc2)n1,-11.6,-0.138,4.7,.,61.8*,-23.5
Cc1ccc(NC(=S)N2CCCC(O)C2)cc1 (centres undefined),-9.9,1.04,4.7,0.277,14.2,2.8
COc1cccc(-c2csc(/C(C#N)=C/Nc3cc4oc5ccccc5c4cc3OC)n2)c1,7.8,-0.0198,-21.8,-0.908,-0.4,-98.0
Cc1cc(C)n(CCNC(=O)CC2C(=O)NCCN2CC2CCCCC2)n1 (centres undefined),-11.7,0.273,-1.2,-0.134,-0.4,7.5
Cc1onc(-c2c(Cl)cccc2Cl)c1C(=O)N1CCN(c2ncccn2)CC1,0.7,0.23,10.7,0.638,-27.7,54.9*
CCCn1c(SCC(=O)NCCc2ccccc2)nnc1C(C)C,-7.2,-0.416,0.8,-0.131,.,-4.6
COc1ccc(C(=O)O/N=C(\C)c2ccccc2)cc1,-6.8,-2.14,-10.9,-0.514,75.0*,-16.9
CCCCn1c(O)c(N=Nc2ccccn2)c2ccccc21,0.1,11.4*,0.0,0.913,67.6*,-11.3
O=C(NC(=S)Nc1nc2ccccc2s1)c1cccs1,0.4,72.3*,-20.8,0.537,34.3,-15.1
SMILES,RBBP9 inh,KCC2 mod,14-3-3 Bad inh,ROMK mod,WT yeast gro inh,NCF1 inh
COc1cccc(CN2CCC(C(=O)N3CCN(c4ccccc4F)CC3)CC2)c1OC,-6.6,-0.0909,26.5,-0.439,-4.2,-5.8
COc1ccccc1N1CCN(Cc2cc(Br)c(O)c3ncccc23)CC1,-7.7,7.18*,4.4,.,7.4,21.3
COc1cc(CNc2ncn[nH]2)ccc1OCc1cccc(C)c1,-8.1,0.128,-0.2,1.39,1.4,-1.9
O=S(=O)(c1cccs1)N1CCN(CC(O)COC2CCCc3ccccc32)CC1 (centres undefined),-0.8,1.17,78.8*,.,4.0,-17.4
COCCNC(=S)N/N=C(\C)c1cccc([N+](=O)[O-])c1,-5.1,-0.387,4.0,-0.0398,-5.0,-11.1
O=C(CCc1[nH]c2ccccc2c1Sc1ccccc1)NCCO,0.9,-1.2,-0.2,.,10.6,-9.7
Cc1ccc(CNC(=O)c2ccc(Cn3nc(C)c(Cl)c3C)o2)cc1,-6.5,.,11.1,-1.25,99.7*,-6.3
Cc1cc(N2CCOCC2)ccc1/C=C1/SC(=O)NC1=O,2.6,-0.153,-7.0,-0.123,-3.2,-17.1
NC(=S)N/N=C1/CCSc2ccc3ccccc3c21,-9.5,4.35*,-2.1,-3.19*,76.0*,-5.1
CCOC(=O)Cn1c(=O)c(-c2ccccc2NC)nc2ccccc21,-16.4,-0.377,-7.0,0.018,8.5,39.2*
C=CCN1C(C(=O)c2ccccc2)=C(OC(=O)COc2ccccc2)c2ccccc2S1(=O)=O,-13.1,-0.0952,76.6*,-0.268,50.2,-12.7
COc1ccccc1NC(=O)Cn1c(O)c(N=NC(=O)c2ccccc2O)c2ccccc21,0.8,-1.02,78.6*,-1.26,6.4,30.0
c1ccc(-c2noc(CN3CCN(c4cnccn4)CC3)n2)cc1,4.0,0.607,-6.7,1.42,4.5,0.5
COc1c(F)c(F)c(C(=O)Nc2c(C)cc(Br)cc2C)c(F)c1F,-8.4,0.00286,-8.5,.,-6.2,-1.9
CC(=O)Nc1ccc(S(=O)(=O)NC2CCS(=O)(=O)C2)cc1Cl (centres undefined),-5.6,1.2,-2.7,.,.,-0.3
CCOc1ccccc1N1CCN(C(=O)c2ccc3[nH]c4c(c3c2)CCCC4)CC1,-0.3,-1.6,1.6,-0.34,58.4*,-26.5
O=C(OC(c1ccccc1)c1nccc2ccccc12)c1cccc([N+](=O)[O-])c1 (centres undefined),-3.8,-0.741,12.3,.,67.5*,-3.7
COC(=O)[C@H](CCSC)NC(=O)Nc1cccc(Br)c1,-3.2,0.437,-4.4,.,.,-7.7
O=C(NCc1cccc(Cl)c1)c1ccc(-c2csnn2)cc1,-0.9,0.609,-5.6,.,.,115.5*
O=C(CN1C(=O)COc2ccccc21)N(Cc1cccnc1)Cc1cccc(F)c1,-8.1,-0.687,11.0,.,77.4*,-13.4
FC(F)C(F)(F)C(F)(F)C(F)(F)c1cc(-c2ccccc2)n[nH]1,-5.7,-3.44,-4.9,.,69.7*,1.4
OC(COCC(F)(F)C(F)(F)C(F)(F)C(F)F)Cn1c2ccc(Cl)cc2c2cc(Cl)ccc21 (centres undefined),-12.3,2.13,6.9,.,85.8*,-11.2
COc1ccc(S(=O)(=O)N2CCCC2C(=O)n2nc(C)cc2C)cc1 (centres undefined),-2.6,-0.526,-3.5,0.018,10.8,2.8
